Series [1] is filed under the species Homo sapiens. Nature of the series: Selectivity ratio of IC50 for human constitutive proteasome beta 5 subunit to IC50 for human immunoproteasome beta 5i subunit.
The target in series [2] is T1, Proteasome subunit beta type-8 (Homo sapiens, UniProt P28062).
T1 sequence (P28062 whole entry): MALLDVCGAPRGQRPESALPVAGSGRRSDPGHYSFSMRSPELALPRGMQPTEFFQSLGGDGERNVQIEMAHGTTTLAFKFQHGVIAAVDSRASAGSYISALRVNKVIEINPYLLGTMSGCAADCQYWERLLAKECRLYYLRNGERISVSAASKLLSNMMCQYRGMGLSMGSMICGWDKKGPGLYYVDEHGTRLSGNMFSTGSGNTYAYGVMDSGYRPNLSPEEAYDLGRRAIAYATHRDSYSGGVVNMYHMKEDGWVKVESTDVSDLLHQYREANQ
Kind of series: Inhibition of human immunoproteasome beta 5i subunit using Suc-LLVY-AMC as substrate preincubated for 30 mins followed by substrate addition and measured for 120 mins by fluorescence based assay.

The test system of series [3] is PBMC. Kind of series: Inhibition of LPS-induced IL-6 secretion in human PBMC at 50 nM preincubated for 1 hr followed by LPS addition and measured after 24 hrs by cytometric bead array-based FACS analysis. The format is functional, cell-based.
Series [4] relates to PBMC. Kind of series: Inhibition of LPS-induced IL-10 secretion in human PBMC at 50 nM preincubated for 1 hr followed by LPS addition and measured after 24 hrs by cytometric bead array-based FACS analysis. Type of series: functional, cell-based. On the technique in general: A flow cytometer gives signals particle by particle.
In series [5] the target is T2, Proteasome subunit beta type-8 (Homo sapiens) (UniProt P28062).
T2 sequence (whole entry): T1 sequence (P28062 whole entry)
Nature of the series: Reversible inhibition of human immunoproteasome beta 5i subunit assessed as recovery of enzyme activity at 45 nM using Suc-LLVY-AMC as substrate preincubated for 30 mins followed by 100-fold diluted substrate addition by rapid dilution assay relative to control. Details: scale not given: the % may be the effect or the level left.

Series [6] deals with PBMC. Kind of series: Inhibition of LPS-induced IL-12p70 production in human PBMC at 50 nM preincubated for 1 hr followed by LPS addition and measured after 24 hrs by cytometric bead array-based FACS analysis. The format is functional, cell-based.
The test system of series [7] is PBMC. Nature of the series: Inhibition of LPS-induced IL-8 production in human PBMC at 50 nM preincubated for 1 hr followed by LPS addition and measured after 24 hrs by cytometric bead array-based FACS analysis. The format is functional, cell-based.
Series [8] relates to PBMC. Nature of the series: Inhibition of LPS-induced TNFalpha production in human PBMC at 50 nM preincubated for 1 hr followed by LPS addition and measured after 24 hrs by cytometric bead array-based FACS analysis. The format is functional, cell-based.
Series [9] concerns PBMC. Kind of series: Inhibition of LPS-induced IL-1beta production in human PBMC at 50 nM preincubated for 1 hr followed by LPS addition and measured after 24 hrs by cytometric bead array-based FACS analysis. Type of series: functional, cell-based.
Series [10] deals with T2, Proteasome subunit beta type-8 (Homo sapiens). Nature of the series: Inhibition of 26S immunoproteasome beta 5 chymotrypsin-like activity in human HeLa intact cells using […] as substrate after 2 hrs by luciferase based assay. Type of series: cell-based.
Series [11] addresses T3, Proteasome subunit beta type-9 (Homo sapiens) (UniProt P28065).
T3 sequence (whole entry): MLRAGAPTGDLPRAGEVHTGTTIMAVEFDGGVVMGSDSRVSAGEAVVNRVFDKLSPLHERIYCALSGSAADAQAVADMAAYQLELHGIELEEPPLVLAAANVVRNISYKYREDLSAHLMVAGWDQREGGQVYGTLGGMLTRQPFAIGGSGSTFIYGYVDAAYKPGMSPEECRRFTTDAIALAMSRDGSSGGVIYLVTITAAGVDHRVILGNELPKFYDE
Kind of series: Inhibition of human immunoproteasome beta 1i subunit at 10 uM using Ac-PAL-AMC as substrate preincubated for 30 mins followed by substrate addition measured for 120 mins by fluorescence based assay. In a few lines:
(§1)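 Purified human immunoproteasome or constitutive proteasome subunit activities measured with fluorogenic substrates in presence of 10 μM compound; reported as residual activity.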

Series [12] concerns PBMC. Kind of series: Inhibition of LPS-induced IL-12p70 production in human PBMC at 10 uM preincubated for 1 hr followed by LPS addition and measured after 24 hrs by cytometric bead array-based FACS analysis. Type of series: functional, cell-based.
Series [13] relates to PBMC. Nature of the series: Inhibition of LPS-induced IL-6 secretion in human PBMC at 10 uM preincubated for 1 hr followed by LPS addition and measured after 24 hrs by cytometric bead array-based FACS analysis. The format is functional, cell-based.
In series [14] the target is T4, Proteasome subunit beta type-10 (Homo sapiens) (UniProt P40306).
T4 sequence (whole entry): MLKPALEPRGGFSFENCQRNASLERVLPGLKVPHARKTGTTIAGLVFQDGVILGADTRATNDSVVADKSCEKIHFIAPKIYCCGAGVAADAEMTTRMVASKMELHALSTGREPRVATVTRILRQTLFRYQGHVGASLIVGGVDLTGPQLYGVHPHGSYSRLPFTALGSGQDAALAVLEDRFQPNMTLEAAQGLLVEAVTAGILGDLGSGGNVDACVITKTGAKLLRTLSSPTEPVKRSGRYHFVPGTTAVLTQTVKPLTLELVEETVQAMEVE
Nature of the series: Inhibition of human immunoproteasome beta 2i subunit at 10 uM using Boc-LRR-AMC as substrate preincubated for 30 mins followed by substrate addition measured for 120 mins by fluorescence based assay. In a few lines:
as §1

Series [15] has as its target T5, Proteasome subunit beta type-10 (Homo sapiens, UniProt P40306).
T5 sequence (P40306 whole entry): T4 sequence (whole entry)
Nature of the series: Inhibition of human immunoproteasome beta 2i subunit using Boc-LRR-AMC as substrate preincubated for 30 mins followed by substrate addition measured for 120 mins by fluorescence based assay.

In series [16] the target is T2, Proteasome subunit beta type-8 (Homo sapiens). Kind of series: Inhibition of 20S immunoproteasome beta 5 chymotrypsin-like activity in human HeLa cell lysates using Suc-LLVY-AMC as substrate preincubated for 30 mins followed by substrate addition and measured for 90 mins by fluorescence based assay. The format is subcellular. Particulars: Lysate. Put shortly: (§2)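 Compounds incubated with cell lysates (HeLa: predominantly constitutive proteasome; THP-1: high immunoproteasome) and beta5 activity read with fluorogenic Suc-LLVY-AMC; IC50 determined.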

Series [17] deals with PBMC. Nature of the series: Inhibition of LPS-induced IL-1beta production in human PBMC at 10 uM preincubated for 1 hr followed by LPS addition and measured after 24 hrs by cytometric bead array-based FACS analysis. The format is functional, cell-based.
The target of series [18] is T6, Proteasome Macropain subunit MB1 (Homo sapiens, UniProt P28074).
T6 sequence (P28074 whole entry): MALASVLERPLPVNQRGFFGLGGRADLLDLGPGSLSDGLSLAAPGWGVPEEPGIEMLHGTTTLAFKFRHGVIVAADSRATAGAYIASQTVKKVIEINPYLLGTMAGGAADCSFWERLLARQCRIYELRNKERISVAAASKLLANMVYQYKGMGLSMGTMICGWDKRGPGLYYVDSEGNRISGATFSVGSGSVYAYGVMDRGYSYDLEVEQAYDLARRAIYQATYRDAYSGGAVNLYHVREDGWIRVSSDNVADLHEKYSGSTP
Kind of series: Inhibition of human constitutive proteasome beta 5 subunit using Suc-LLVY-AMC as substrate preincubated for 30 mins followed by substrate addition measured for 120 mins by fluorescence based assay.

For series [19], the target named is T2, Proteasome subunit beta type-8 (Homo sapiens). Kind of series: Time-dependent inhibition of human immunoproteasome beta 5i subunit assessed as increase in IC50 value using Suc-LLVY-AMC as substrate co-incubated with substrate without preincubation by fluorescence based analysis relative to 30 mins preincubated compound-treated control. In a few lines:
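IC50 against immunoproteasome beta5i (Suc-LLVY-AMC) determined without pre-incubating compound with enzyme before substrate addition, compared against pre-incubated assay.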

Series [20] has as its system PBMC. Kind of series: Inhibition of LPS-induced TNFalpha production in human PBMC at 10 uM preincubated for 1 hr followed by LPS addition and measured after 24 hrs by cytometric bead array-based FACS analysis. Type of series: functional, cell-based.
Series [21] has as its target T1, Proteasome subunit beta type-8. Kind of series: Inhibition of 20S immunoproteasome beta 5 chymotrypsin-like activity in human THP-1 cell lysates using Suc-LLVY-AMC as substrate preincubated for 30 mins followed by substrate addition and measured for 90 mins by fluorescence based assay. Type of series: subcellular, Lysate. In a few lines:
as §2

For series [22], the system named is PBMC. Nature of the series: Inhibition of LPS-induced IL-8 production in human PBMC at 10 uM preincubated for 1 hr followed by LPS addition and measured after 24 hrs by cytometric bead array-based FACS analysis. Type of series: functional, cell-based.
For series [23], the target named is T2, Proteasome subunit beta type-8 (Homo sapiens). Kind of series: Inhibition of 26S immunoproteasome beta 5 chymotrypsin-like activity in human THP-1 intact cells using […] as substrate after 2 hrs by luciferase based assay. The format is cell-based.
Series [24] shares this target. Kind of series: Irreversible inhibition of human immunoproteasome beta 5i subunit assessed as recovery of enzyme activity at 1060 nM using Suc-LLVY-AMC as substrate preincubated for 30 mins followed by 100-fold diluted substrate addition by rapid dilution assay relative to control. On the set-up: scale not given: the % may be the effect or the level left.
Series [25] concerns the target T7, Proteasome subunit beta type-9 (Homo sapiens, UniProt P28065).
T7 sequence (P28065 whole entry): T3 sequence (whole entry)
Nature of the series: Inhibition of human immunoproteasome beta 1i subunit using Ac-PAL-AMC as substrate preincubated for 30 mins followed by substrate addition measured for 120 mins by fluorescence based assay.

Series [26] concerns the target T6, Proteasome Macropain subunit MB1. Kind of series: Inhibition of human constitutive proteasome beta 5 subunit at 10 uM using Suc-LLVY-AMC as substrate preincubated for 30 mins followed by substrate addition measured for 120 mins by fluorescence based assay. Particulars: 2 h. In a few lines: as §1
The test system of series [27] is PBMC. Kind of series: Inhibition of LPS-induced IL-10 secretion in human PBMC at 10 uM preincubated for 1 hr followed by LPS addition and measured after 24 hrs by cytometric bead array-based FACS analysis. The format is functional, cell-based.

Calls of active or inactive are those of the source. No cut-off for these calls is given here.

What is called IC50 is the concentration needed to halve the response being measured. In the case of `Cc1c(-c2nsc(=O)o2)c(=O)oc2cc3occ(-c4ccccc4)c3cc12`, the Ratio IC50 in [1] stood at 80. Moreover, in series [2], the IC50 came to 0.013 µM.

For `CC(C)(C)ONC(=O)C[C@H](NC(=O)CCc1ccccc1)C(=O)N[C@@H](Cc1ccc(F)cc1)C(=O)NCc1cccc2ccccc12`, the inhibition entry in series [3] and in [4] was “Active” throughout. Besides, the Activity in series [5] came to 100%. The inhibition result in series [6], in series [7], in series [8] and in series [9] was “inactive” throughout.

`Cc1c(-c2nsc(=O)o2)c(=O)oc2cc3occ(C4CCCCC4)c3cc12`: the inhibition result in [10], in series [11], in series [12], in [14], in series [17] and in [20] was “inactive” throughout. For the same compound, the inhibition entry in [22] and in series [23] was “inactive” throughout. The inhibition result in series [13], in [16], in [19] and in series [27] was “Active” in each case. The half-maximal inhibitory concentration (IC50) result in series [15] is “Nd(Insoluble)”; in [18] it was “Nd(Insoluble)”; in series [21] it was 1.01 µM; in series [2], 0.106 µM; in [25], “Nd(Insoluble)”. The Activity in [24] amounted to 22%. Also, the “inhibition (INH)” value in [26] is listed as “Not Active”.

The record behind these values is ChEMBL document CHEMBL4334435, “A focused structure-activity relationship study of psoralen-based immunoproteasome inhibitors” (Medchemcomm, 2019).
